# According to ChEMBL document CHEMBL5113498, “A fragment-based drug discovery strategy applied to the identification of NDM-1 β-lactamase inhibitors” (Eur J Med Chem, 2022):
# System: Bacteria
# Test: Inhibition of […] (unknown origin) using imipenem as substrate at 50 uM by spectrophotometric assay relative to control
# Conditions: not given
# Outline: (§1)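 Reporter-substrate spectrophotometric assay in 50 mM HEPES pH 7.5. Imipenem 150 μM (final) hydrolysis followed as absorbance change at 300 nm, with and without 50 μM compound. Compounds dissolved in DMSO (100 mM stock) and diluted in reaction buffer. % inhibition = 100 − 100×(vi/v0). 5 mM EDTA served as inhibition control.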
row,Structure (SMILES),inhibition [%]
1,O=C(/C=C/c1ccc2c(c1)OCO2)c1ccccc1O,< 20
2,Oc1cccc2ccc(CCc3ccc4c(c3)OCO4)nc12,90
3,O=C(/C=C/c1ccc(N2CCCCC2)cc1)c1ccccc1O,35
4,O=C1/C(=C/c2ccc(N3CCCCC3)cc2)Oc2cc(O)cc(O)c21,74
5,CCCCOc1ccc(/C=C2\Oc3cc(O)cc(O)c3C2=O)c(O)c1,46

# Further lines, results first:
row,inhibition [%],Structure (SMILES)
1,77,O=C1/C(=C/c2ccc(O)c(O)c2)Cc2cc(O)cc(O)c21
2,85,Oc1cccc2ccc(CCc3ccccc3)nc12
3,24,O=C(/C=C/c1ccc(N2CCOCC2)cc1)c1ccccc1O
4,95,Oc1cccc2ccc(/C=C/c3ccccc3)nc12
5,93,Oc1cccc2ccc(/C=C/c3ccc4c(c3)OCO4)nc12

# System: Klebsiella pneumoniae
# Test: Antibacterial activity against Klebsiella pneumoniae SI-518 assessed as reduction in microbial growth after 24 hrs by two-fold serial dilution method
# Assay type: functional
# Conditions: not given
# Outline: (§2)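 NDM-1-producing clinical isolate; meropenem MIC measured without inhibitor and with a fixed 32 μg/mL inhibitor (in each well and in the diluent) over two-fold serial dilutions. Mueller-Hinton broth, 5×10^4 CFU/well inoculum, per CLSI. Incubated 35 °C for 24 h and read visually. Triplicate. Compounds from a DMSO stock diluted in medium.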
row,Structure (SMILES),MIC [µg/mL]
1,C[C@@H](O)[C@H]1C(=O)N2C(C(=O)O)=C(S[C@@H]3CN[C@H](C(=O)N(C)C)C3)[C@H](C)[C@H]12 [MEROPENEM],64

# System: Escherichia coli
# Test: Antibacterial activity against Escherichia coli SI-004M assessed as reduction in microbial growth after 24 hrs by two-fold serial dilution method
# Assay type: functional
# Conditions: not given
# Outline: as §2
row,Structure (SMILES),MIC [µg/mL]
1,C[C@@H](O)[C@H]1C(=O)N2C(C(=O)O)=C(S[C@@H]3CN[C@H](C(=O)N(C)C)C3)[C@H](C)[C@H]12 [MEROPENEM],64

# System: Klebsiella pneumoniae
# Test: Synergistic antibacterial activity against Klebsiella pneumoniae SI-518 assessed as meropenem MIC at 32 ug/ml after 24 hrs by two-fold serial dilution method
# Assay type: functional
# Conditions: dose 32 µg/ml
# Outline: (§3)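 Meropenem MICs against NDM-1-producing clinical isolates, with or without inhibitor fixed at 32 μg/mL, by two-fold serial dilution in Mueller-Hinton broth. Inoculum 5×10^4 CFU/well, CLSI method. Inhibitor added before the antibiotic. Plates incubated 24 h at 35 °C and read visually. Done in triplicate.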
row,MIC [µg/mL],Structure (SMILES)
1,64,Oc1cccc2ccc(CCc3ccc4c(c3)OCO4)nc12
2,0.25,Oc1cccc2ccc(/C=C/c3ccccc3)nc12

# System: Escherichia coli
# Test: Synergistic antibacterial activity against Escherichia coli SI-004M assessed as meropenem MIC at 32 ug/ml after 24 hrs by two-fold serial dilution method
# Assay type: functional
# Conditions: dose 32 µg/ml
# Outline: as §3
row,MIC [µg/mL],Structure (SMILES)
1,64,Oc1cccc2ccc(CCc3ccc4c(c3)OCO4)nc12
2,1,Oc1cccc2ccc(/C=C/c3ccccc3)nc12

# System: Escherichia coli
# Test: Synergistic antibacterial activity against Escherichia coli SI-004M assessed as fold reduction in meropenem MIC at 32 ug/ml after 24 hrs by two-fold serial dilution method
# Assay type: functional
# Conditions: dose 32 µg/ml
# Outline: as §3
row,Structure (SMILES),fold change (FC)
1,Oc1cccc2ccc(/C=C/c3ccccc3)nc12,64

# System: Klebsiella pneumoniae
# Test: Synergistic antibacterial activity against Klebsiella pneumoniae SI-518 assessed as fold reduction in meropenem MIC at 32 ug/ml after 24 hrs by two-fold serial dilution method
# Assay type: functional
# Conditions: dose 32 µg/ml
# Outline: as §3
row,Structure (SMILES),fold change (FC)
1,Oc1cccc2ccc(/C=C/c3ccccc3)nc12,256

# Target: not listed separately
# Test: Inhibition of […] (unknown origin) using imipenem as substrate by spectrophotometric assay relative to control
# Set-up: species or system Bacteria
# Conditions: not given
# Outline: (§4)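 Ki from a competitive model. Initial rates of hydrolysis of 150 μM imipenem (reporter substrate) measured spectrophotometrically in 50 mM HEPES pH 7.5 at varying inhibitor concentrations. v0/vi plotted against [I], and Ki = KM/[(KM+[S])·slope]. Assays run in triplicate.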
row,Structure (SMILES),Ki [µM]
1,Oc1cccc2ccc(CCc3ccc4c(c3)OCO4)nc12,1.1
2,O=C1/C(=C/c2ccc(N3CCCCC3)cc2)Oc2cc(O)cc(O)c21,4.8

# Other lines, results leading:
row,Ki [µM],Structure (SMILES)
1,4.1,O=C1/C(=C/c2ccc(O)c(O)c2)Cc2cc(O)cc(O)c21
2,2.2,Oc1cccc2ccc(/C=C/c3ccccc3)nc12

# System: Bacteria
# Test: Inhibition of IMP-1 (unknown origin) using imipenem as substrate at 50 uM by spectrophotometric assay relative to control
# Conditions: not given
# Outline: as §1
row,Structure (SMILES),inhibition [%]
1,Oc1cccc2ccc(CCc3ccc4c(c3)OCO4)nc12,71
2,O=C1/C(=C/c2ccc(N3CCCCC3)cc2)Oc2cc(O)cc(O)c21,< 20

# More lines, now with the values ahead:
row,inhibition [%],Structure (SMILES)
1,23,O=C1/C(=C/c2ccc(O)c(O)c2)Cc2cc(O)cc(O)c21
2,76,Oc1cccc2ccc(CCc3ccccc3)nc12
3,84,Oc1cccc2ccc(/C=C/c3ccccc3)nc12
4,79,Oc1cccc2ccc(/C=C/c3ccc4c(c3)OCO4)nc12

# System: Bacteria
# Test: Inhibition of VIM-2 (unknown origin) using imipenem as substrate at 50 uM by spectrophotometric assay relative to control
# Conditions: not given
# Outline: as §1
row,Structure (SMILES),inhibition [%]
1,Oc1cccc2ccc(CCc3ccc4c(c3)OCO4)nc12,38
2,O=C1/C(=C/c2ccc(N3CCCCC3)cc2)Oc2cc(O)cc(O)c21,< 20

# Further lines, results first:
row,inhibition [%],Structure (SMILES)
1,< 20,O=C1/C(=C/c2ccc(O)c(O)c2)Cc2cc(O)cc(O)c21
2,28,Oc1cccc2ccc(CCc3ccccc3)nc12
3,37,Oc1cccc2ccc(/C=C/c3ccccc3)nc12
4,26,Oc1cccc2ccc(/C=C/c3ccc4c(c3)OCO4)nc12

# Target: not listed separately
# Test: Inhibition of IMP-1 (unknown origin) using imipenem as substrate by spectrophotometric assay relative to control
# Set-up: species or system Bacteria
# Conditions: not given
# Outline: as §4
row,Ki [µM],Structure (SMILES)
1,4.7,Oc1cccc2ccc(/C=C/c3ccccc3)nc12
